Measured values from ChEMBL document CHEMBL3120161, “Antimycobacterial activity of nitrogen heterocycles derivatives: bipyridine derivatives. Part III” (Eur J Med Chem, 2014).
Converted amounts (≈) assume the structure as drawn.

What was measured:
[1] = system: Mycobacterium tuberculosis; test: Antimycobacterial activity against Mycobacterium tuberculosis H37Rv ATCC 27294 at 1.25 to 5 ug/ml after 7 days by microplate Alamar blue assay relative to control; format: functional
Procedure, shortened: (§1)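 Cycle 1 HTS MABA: M. tuberculosis H37Rv ATCC 27294 in 7H12 broth, 384-well, final 1% DMSO. Ten twofold dilutions, typically 100 to 0.195 µg/mL. Amikacin controls at 0.17 and 3.20 µM; the high level serves as background for percent inhibition. 7 days at 37 °C, ~95% humidity. Fluorescence read at 535 nm excitation / 590 nm emission.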

[2] = system: Mycobacterium tuberculosis; test: Antimycobacterial activity against Mycobacterium tuberculosis H37Rv ATCC 27294 at 0.63 ug/ml after 7 days by microplate Alamar blue assay relative to control; format: functional; conditions: H37Rv ATCC 27294, 168 h; procedure, shortened: as §1
[3] = system: Mycobacterium tuberculosis; test: Antimycobacterial activity against Mycobacterium tuberculosis H37Rv ATCC 27294 after 7 days by microplate Alamar blue assay; format: functional, organism-based; conditions: H37Rv ATCC 27294, 168 h; procedure, shortened: as §1
[4] = system: Mycobacterium tuberculosis; test: Antimycobacterial activity against Mycobacterium tuberculosis H37Rv ATCC 27294 at 0.08 ug/ml after 7 days by microplate Alamar blue assay relative to control; format: functional; conditions: H37Rv ATCC 27294, 168 h
[5] = system: Mycobacterium tuberculosis; test: Antimycobacterial activity against Mycobacterium tuberculosis H37Rv ATCC 27294 after 7 days by broth microdilution assay; format: functional; conditions: H37Rv ATCC 27294, 168 h; procedure, shortened: as §1
[6] = system: Mycobacterium tuberculosis; test: Antimycobacterial activity against Mycobacterium tuberculosis H37Rv ATCC 27294 at 0.16 to 0.31 ug/ml after 7 days by microplate Alamar blue assay relative to control; format: functional; procedure, shortened: as §1
[7] = system: Mycobacterium tuberculosis; test: Antimycobacterial activity against Mycobacterium tuberculosis H37Rv ATCC 27294 at 12.5 ug/ml after 7 days by microplate Alamar blue assay relative to control; format: functional; conditions: H37Rv ATCC 27294, 168 h; procedure, shortened: as §1
[8] = system: Mycobacterium tuberculosis; test: Antimycobacterial activity against Mycobacterium tuberculosis H37Rv ATCC 27294 at 50 ug/ml after 7 days by microplate Alamar blue assay relative to control; format: functional; conditions: H37Rv ATCC 27294, 168 h; procedure, shortened: as §1
[9] = system: Mycobacterium tuberculosis; test: Antimycobacterial activity against Mycobacterium tuberculosis H37Rv ATCC 27294 at 100 ug/ml after 7 days by microplate Alamar blue assay relative to control; format: functional; conditions: H37Rv ATCC 27294, 168 h; procedure, shortened: as §1
[10] = system: Mycobacterium tuberculosis; test: Antimycobacterial activity against Mycobacterium tuberculosis H37Rv ATCC 27294 at 25 ug/ml after 7 days by microplate Alamar blue assay relative to control; format: functional; conditions: H37Rv ATCC 27294, 168 h; procedure, shortened: as §1
[11] = system: Mycobacterium tuberculosis; test: Antimycobacterial activity against Mycobacterium tuberculosis H37Rv ATCC 27294 at 1.56 ug/ml after 7 days by microplate Alamar blue assay relative to control; format: functional; conditions: H37Rv ATCC 27294, 168 h; procedure, shortened: as §1
[12] = system: Mycobacterium tuberculosis; test: Antimycobacterial activity against Mycobacterium tuberculosis H37Rv ATCC 27294 at 12.5 to 50 ug/ml after 7 days by microplate Alamar blue assay relative to control; format: functional; procedure, shortened: as §1
[13] = system: Mycobacterium tuberculosis; test: Antimycobacterial activity against Mycobacterium tuberculosis H37Rv ATCC 27294 at 6.25 ug/ml after 7 days by microplate Alamar blue assay relative to control; format: functional; conditions: H37Rv ATCC 27294, 168 h; procedure, shortened: as §1
[14] = system: Mycobacterium tuberculosis; test: Antimycobacterial activity against Mycobacterium tuberculosis H37Rv ATCC 27294 at 3.13 ug/ml after 7 days by microplate Alamar blue assay relative to control; format: functional; conditions: H37Rv ATCC 27294, 168 h; procedure, shortened: as §1
[15] = system: Mycobacterium tuberculosis; test: Antimycobacterial activity against Mycobacterium tuberculosis H37Rv ATCC 27294 at 0.31 ug/ml after 7 days by microplate Alamar blue assay relative to control; format: functional; conditions: H37Rv ATCC 27294, 168 h; procedure, shortened: as §1
[16] = system: Mycobacterium tuberculosis; test: Antimycobacterial activity against Mycobacterium tuberculosis H37Rv SRI 1345 infected in mouse J774A1 cells assessed as reduction in bacterial growth at 0.1 ug/ml after 7 days relative to control; format: functional, J774.A1
Procedure, shortened: (§2)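 Murine J774 macrophages grown in RPMI 1640 with L-glutamine and FBS at 37 °C, 5% CO2. Plated at 2.0 × 10^5 in 10% FBS, switched to 1% FBS next day. Infected 24 h later at MOI 5 for 4 h, washed, then drug added. At 0 and 7 days, cells lysed with SDS, DNase-treated and plated on 7H10 agar for CFU. Duplicates; read-out is log reduction from day 0 to day 7.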

[17] = system: Mycobacterium tuberculosis; test: Antimycobacterial activity against Mycobacterium tuberculosis H37Rv SRI 1345 infected in mouse J774A1 cells assessed as reduction in bacterial growth at 1 ug/ml after 7 days relative to control; format: functional, J774.A1; procedure, shortened: as §2
[18] = system: Mycobacterium tuberculosis; test: Antimycobacterial activity against Mycobacterium tuberculosis H37Rv SRI 1345 after 7 days by broth microdilution assay; format: functional; conditions: H37Rv SRI 1345, 168 h
[19] = system: Mycobacterium tuberculosis; test: Antimycobacterial activity against Mycobacterium tuberculosis H37Rv SRI 1345 incubated for 7 days under anaerobic condition measured after 7 days of recovery under gaseous condition by low oxygen recovery assay; format: functional
[20] = Cytotoxicity against mouse J774A1 cells assessed as cell viability at 1 ug/ml after 7 days by MTT assay relative to control; format: cell-based, J774.A1; conditions: read-out: Activity
Procedure, shortened: (§3)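 Uninfected murine J774 macrophages grown in RPMI 1640 with L-glutamine and FBS at 37 °C, 5% CO2. Cells seeded at 2.0 × 10^5 per well in 10% FBS, then switched to 1% FBS overnight. Run in parallel with the 7-day infection assay. […] Read out by MTT as percent viability.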

[21] = system: Mycobacterium tuberculosis; test: Antimycobacterial activity against Mycobacterium tuberculosis H37Rv SRI 1345 at MIC after 7 days by broth microdilution assay relative to control; format: functional
[22] = system: Mycobacterium tuberculosis; test: Antimycobacterial activity against Mycobacterium tuberculosis H37Rv SRI 1345 infected in mouse J774A1 cells assessed as reduction in bacterial growth at 0.01 ug/ml after 7 days relative to control; format: functional, J774.A1; procedure, shortened: as §2
[23] = Cytotoxicity against mouse J774A1 cells assessed as cell viability at 0.01 ug/ml after 7 days by MTT assay relative to control; format: cell-based, J774.A1; conditions: read-out: Activity; procedure, shortened: as §3
[24] = system: Mycobacterium tuberculosis; test: […] activity against Mycobacterium tuberculosis H37Rv SRI 1345 after 16 to 21 days; format: functional; conditions: read-out: MBC99.9
Procedure, shortened: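 MBC, done after MIC testing in H37Rv SRI 1345: diluted aliquots from wells without macroscopic growth are plated on Middlebrook 7H10 agar and incubated 16–21 days at 37 °C. CFUs are counted. MBC is the lowest concentration giving 99.9% kill; rejection value is ≥40 colonies.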

[25] = Cytotoxicity against mouse J774A1 cells assessed as cell viability at 0.1 ug/ml after 7 days by MTT assay relative to control; format: cell-based, J774.A1; conditions: read-out: Activity; procedure, shortened: as §3
[26] = system: Mycobacterium tuberculosis; test: Antimycobacterial activity against Mycobacterium tuberculosis H37Rv ATCC 27294 at 0.02 ug/ml after 7 days by microplate Alamar blue assay relative to control; format: functional; conditions: H37Rv ATCC 27294, 168 h; procedure, shortened: as §1

Row | Structure (SMILES) | inhibition (INH) [1] [%] | inhibition at 0.63 µg/mL [2] [%] | IC50 [3] [µg/mL] | IC90 [3] [µg/mL] | MIC90 [5] [µM] | inhibition at 50 µg/mL [8] [%] | inhibition at 100 µg/mL [9] [%] | inhibition at 25 µg/mL [10] [%] | other results
1 | NCC[C@H](O)C(=O)N[C@@H]1C[C@H](N)[C@@H](O[C@H]2O[C@H](CN)[C@@H](O)[C@H](O)[C@H]2O)[C@H](O)[C@H]1O[C@H]1O[C@H](CO)[C@@H](O)[C@H](N)[C@H]1O [AMIKACIN] | 98 | 97.3 | 0.07 (≈ 0.12 µM) | 0.08 (≈ 0.137 µM) | 0.16 (≈ 0.0937 µg/mL) | – | – | – | inhibition at 0.08 µg/mL [4]: 79.8%; inhibition (INH) [6]: 96%
2 | N[C@@H]1CONC1=O [CYCLOSERINE] | – | – | 12.5 (≈ 122 µM) | 13.5 (≈ 132 µM) | 25 (≈ 2.55 µg/mL) | 96.3 | 97.7 | 93.9 | inhibition at 12.5 µg/mL [7]: 51%
3 | CC[C@@H](CO)NCCN[C@@H](CC)CO [ETHAMBUTOL] | – | – | < 1.56 | 32.8 (≈ 160 µM) | 12.5 (≈ 2.55 µg/mL) | – | 90 | – | inhibition at 1.56 µg/mL [11]: 69.1%; inhibition (INH) [12]: 89%; inhibition at 6.25 µg/mL [13]: 86.6%; inhibition at 3.13 µg/mL [14]: 84.3%
4 | NNC(=O)c1ccncc1 [ISONIAZID] | 94 | 93.9 | 0.18 (≈ 1.31 µM) | 0.29 (≈ 2.11 µM) | 0.31 (≈ 0.0425 µg/mL) | – | – | – | inhibition at 0.31 µg/mL [15]: 92.9%
5 | CCc1nc(N)nc(N)c1-c1ccc(Cl)cc1 [PYRIMETHAMINE] | – | – | 37.4 (≈ 150 µM) | 75 (≈ 301 µM) | 100 (≈ 24.9 µg/mL) | 69.7 | 95.6 | 26.7 | –
6 | CO[C@H]1/C=C/O[C@@]2(C)Oc3c(C)c(O)c4c(O)c(c(/C=N/N5CCN(C)CC5)c(O)c4c3C2=O)NC(=O)/C(C)=C\C=C\[C@H](C)[C@H](O)[C@@H](C)[C@@H](O)[C@@H](C)[C@H](OC(C)=O)[C@@H]1C [RIFAMPIN] | – | – | 0.02 (≈ 0.0243 µM) | 0.02 (≈ 0.0243 µM) | 0.04 (≈ 0.0329 µg/mL) | – | – | – | fold change (FC) [16]: 0.81; fold change (FC) [17]: 1.49; MIC [18]: 0.049 µg/mL (≈ 0.0595 µM); INH [19]: 0.13 µg/mL; viability at 168 h, 1 ug/ml [20]: 85%; inhibition (INH) [21]: 63%; fold change (FC) [22]: 0.98; viability at 168 h, 0.01 ug/ml [23]: 94%; MBC [24]: 1.56 µg/mL (≈ 1.9 µM); viability at 168 h, 0.1 ug/ml [25]: 93%; inhibition at 0.02 µg/mL [26]: 61.2%
